High-throughput results as filed in PubChem BioAssay.
AHR act: human AHR activation; P35869; activation, % at 5 µM; AHR-responsive luciferase reporter cells, luminescence; AID 2796; 320,000 tested, 2.5% active; in the data active = activation above about 47%;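 note: 0% = vehicle wells and 100% = reference agonist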
Target sequence (P35869 whole entry, looked up): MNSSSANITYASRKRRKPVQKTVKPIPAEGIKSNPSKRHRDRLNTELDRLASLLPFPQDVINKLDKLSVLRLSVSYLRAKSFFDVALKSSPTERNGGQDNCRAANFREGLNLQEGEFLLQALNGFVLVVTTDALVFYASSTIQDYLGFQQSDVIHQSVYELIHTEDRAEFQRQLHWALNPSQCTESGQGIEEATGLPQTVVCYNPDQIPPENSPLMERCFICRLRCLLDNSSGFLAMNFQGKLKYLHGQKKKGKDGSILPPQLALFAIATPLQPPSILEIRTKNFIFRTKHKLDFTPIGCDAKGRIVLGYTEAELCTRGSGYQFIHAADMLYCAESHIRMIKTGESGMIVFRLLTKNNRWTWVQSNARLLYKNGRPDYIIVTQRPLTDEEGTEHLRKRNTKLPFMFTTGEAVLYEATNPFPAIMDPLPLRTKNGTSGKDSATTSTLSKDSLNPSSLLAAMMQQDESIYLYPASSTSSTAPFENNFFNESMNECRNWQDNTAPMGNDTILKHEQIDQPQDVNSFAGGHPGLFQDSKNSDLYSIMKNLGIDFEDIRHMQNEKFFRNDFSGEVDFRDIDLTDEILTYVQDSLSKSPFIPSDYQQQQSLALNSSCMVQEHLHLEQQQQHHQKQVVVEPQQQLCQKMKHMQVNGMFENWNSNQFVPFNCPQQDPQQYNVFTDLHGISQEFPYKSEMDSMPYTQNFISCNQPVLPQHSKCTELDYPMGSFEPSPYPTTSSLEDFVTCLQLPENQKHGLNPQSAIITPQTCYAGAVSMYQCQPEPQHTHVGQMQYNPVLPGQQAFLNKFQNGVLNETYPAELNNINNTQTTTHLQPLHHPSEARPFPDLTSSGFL
Tb MetRS inh: blocks T. brucei methionyl-tRNA synthetase activity | purified T. brucei MetRS, ATP depletion, Kinase-Glo luminescence | inhibition, % at 11.9 µM | 360,000 tested, 0.4% active;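 active = inhibition above a per-plate cutoff of the control wells' mean inhibition plus 3 SD, cut at about 5.5% in these data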;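 note: 0% = DMSO wells median and 100% = median of wells with control inhibitor compound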
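Test system – parasite MetRS enzyme · Reagent – substrates ATP, L-methionine and bulk Escherichia coli tRNA · Doses – 11.9 µM compound single dose, 0.9% DMSO · Times – 15 min enzyme-compound preincubation, 2 h reaction, 10 min detection, 25 °C · Signal – Kinase-Glo luminescence, ATP depletion format · Controls – DMSO-only wells as low control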
MsrA inh: inhibitors of bovine MsrA; purified bovine MsrA, absorbance read-out; 360,000 tested, 0.75% active; AID 651718; inhibition, % at 15.5 µM;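 note: 0% = vehicle wells with enzyme and 100% = reference inhibitor wells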
MsrA act: activators of bovine methionine sulfoxide reductase A | purified bovine MsrA, absorbance read-out | activation, % at 10.6 µM | 360,000 tested, 0.3% active | AID 602163; in the data active = activation above about 7.5%;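 note: 0% = vehicle and 100% = reference activator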
m5-HT2A agonist: agonists of mouse serotonin 5-HT2A receptor (HTR2A); AID 624169; P35363; CHO-K1 mHTR2A beta-arrestin complementation, luminescence; percent of 30 µM serotonin response; 360,000 tested, 0.66% active; activation, % at 7.6 µM;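 active = activation above a run cutoff, the mean activation of all tested compounds plus 3 SD, cut at about 14% in these data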;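 note: 0% = plate median of compound wells and 100% = 30 µM serotonin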
AI-2 QS mod: modulators of Vibrio harveyi AI-2 quorum sensing system; 300,000 tested, 0.4% active; Vibrio harveyi JMH597 AI-2 luminescence/OD600 ratio, 9 h; stronger effect = lower value; strain lacks LuxN and CqsS sensors; 0 = neutral-control median; activity change, % at 7.5 µM; AID 2094; in the data active = activity change below about -75%, passing the limit was not always enough;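 note: luminescence divided by OD600 gain over 9 h not by final OD600 alone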
MsrA inh confirm: confirmation of bovine MsrA inhibitors | shares compounds with MsrA inh | purified bovine MsrA, absorbance read-out | inhibition, % at 15.5 µM | 2,300 tested, 41% active | AID 651822;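 note: coupled to thioredoxin reductase with NADPH and selenocystamine and DMSO as substrate; 0% = vehicle only and 100% = full effect of reference inhibitor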
Numbers without * were called inactive; u = inconclusive; x = no result given. This is a sample that favours compounds with a hit; in the whole collection about 4.4% have one here. Cut-off read from the data, not from the text of the source, unless noted: active = inhibition above about 4.5%; inactive = the rest.

SMILES	AHR act	Tb MetRS inh	MsrA inh	MsrA act	m5-HT2A agonist	AI-2 QS mod	MsrA inh confirm
COc1ccc(-c2cc(=O)oc3c(C)c(O)ccc23)cc1	9.9	-0.4	12.1*	-3.6	4.0	11.6	2.7
COc1ccc(C(=O)N/C(=C\c2cn(C)c3ccccc23)C(=O)NCCCN2CCOCC2)cc1	5.5	-0.6	5.3*	-7.2	-3.9	10.3	3.5
CCc1n[nH]c(=S)n1/N=C/c1cc(Br)c(OC)cc1OC	76.5*	-0.7	15.8*	-4.7	-2.3	19.3	10.2*
COc1ccc(C(=O)N/C(=C\c2cn(C)c3ccccc23)C(=O)NCCN2CCOCC2)cc1OC	6.2	-0.8	4.8*	-11.7	-7.7	8.0	4.3
COc1ccccc1/C=C\C=N\NC(=O)CCn1nnc2ccccc21	74.1*	-1.4	5.0*	-10.8	-3.0	6.6	3.7
CN(CC(=O)Nc1ccc(Cl)c(C(F)(F)F)c1)C(=O)C1CCC1	-3.6	0.1	-0.9	1.4	-1.2	u	x
CCOC(=O)[C@]12CCC=C1N(Cc1ccccc1)C(=O)[C@H](CC(=O)NCc1ccccc1)C2	x	0.0	0.4	1.7	-1.1	x	x
Cc1cc(=O)oc(C)c1C(=O)NCCC(C)C	-3.0	1.1	5.5*	-6.0	-0.2	17.0	5.0*
CSc1ccc(CCNC(=O)CCc2nnc3ccc(N4CCOCC4)nn23)cc1	-0.4	-0.1	1.0	-7.8	3.3	14.4	x
Cc1cc(C(=O)N/N=C/C=C/c2ccccc2)n[nH]1	-5.2	-0.1	5.8*	-7.1	-0.9	18.9	5.1*
CCCCNc1c(-c2ccc(OC)c(SC3CCCCC3)c2)nc2cc(C)ccn12	29.4	-0.2	0.8	-2.4	-6.6	32.7	x
COc1ccc(N(CC(=O)Nc2ccc3c(c2)OCO3)S(C)(=O)=O)c(OC)c1	18.6	-1.4	0.9	-7.9	-5.3	-9.8	x
COc1ccc(C2CC(=O)C(c3ccc([N+](=O)[O-])cc3)=CN2Cc2ccccc2)cc1 (centres undefined)	x	x	4.4	x	x	x	x
COc1ccc(S(=O)(=O)Nc2cccc3c2O[C@@H](CN(C)Cc2ccc(C(=O)O)cc2)[C@@H](C)CN([C@H](C)CO)C3=O)cc1	-0.3	-0.2	-0.8	-3.1	6.0	x	x
O=C(N/N=C/C(Cl)=C/c1ccccc1)c1ccncc1	3.8	-0.3	4.9*	-4.2	-3.3	21.3	4.0
CN(CC(=O)Nc1c(Cl)cccc1Cl)C(=O)c1ccc(-n2cncn2)c([N+](=O)[O-])c1	9.7	0.7	-1.4	-1.2	-14.3	4.1	x
CC(=O)c1sc(NC(=O)C=C(C)C)nc1C	2.6	-0.8	5.3*	-8.3	3.0	8.3	2.7
O=C(NCc1ccccc1)[C@H]1CCCN1C(=O)[C@H]1CCCN1C(=O)c1ccc(F)c(C(F)(F)F)c1	x	x	1.0	x	x	x	x
NS(=O)(=O)c1ccc(N/N=C/c2ccccn2)c([N+](=O)[O-])c1	11.9	-0.9	5.9*	-13.1	5.6	9.9	4.3
C/C(=N\NC(=S)NC(C)C)c1ccccc1OC(F)F	10.6	-0.6	-1.1	-3.2	-4.5	7.6	x
O=C(Nc1ccc2c(c1)OCCO2)c1ccccc1F	-0.6	-0.2	0.2	-1.9	6.4	-5.5	x
NS(=O)(=O)c1ccc(N/N=C/c2ccc(O)cc2O)c([N+](=O)[O-])c1	-4.3	-0.3	6.2*	-6.0	-10.8	19.9	3.4
Cc1ccc(NC(=O)Nc2nnc(-c3ccccc3F)s2)cc1	-0.3	-0.3	-0.3	-0.6	4.9	-5.8	x
O=C(O)c1cccc(Cn2c(Cl)c(/C=N/NC(=O)c3ccccc3)sc2=O)c1	-1.1	0.4	5.7*	-4.3	-3.8	36.0	5.1*
CCN(C(=O)CSc1n[nH]c(N)n1)c1cccc2ccccc12	2.0	-0.4	0.3	-2.0	-5.0	x	x
SMILES	AHR act	Tb MetRS inh	MsrA inh	MsrA act	m5-HT2A agonist	AI-2 QS mod	MsrA inh confirm
C/C(=N\NC(=O)c1cc(C2CC2)nc2ccccc12)c1ccc(O)cc1O	9.9	0.4	0.5	-2.0	-19.2	41.4	x
COc1cccc(Oc2nnnn2-c2ccccc2)c1	5.1	0.3	4.7*	-3.1	-0.1	10.0	1.2
Cc1ccc[n+](-c2[nH]c(=O)sc2/C=N/NC(=O)c2ccccc2[O-])c1	13.8	0.4	4.9*	-4.3	-2.1	27.2	0.9
CCN(C(=O)Cn1nc(C(=O)O)c2ccccc2c1=O)C1CCCCC1	3.0	0.6	0.2	-6.0	2.6	12.7	x
Oc1ccc(/C=N\Nc2cc(N3CCOCC3)nc(N3CCOCC3)n2)c(O)c1	-12.6	-0.3	5.3*	-5.6	-3.8	8.0	4.2
CC(C)c1[nH]nc2c1C(c1ccc(Br)cc1)NC2=O (centres undefined)	x	x	-0.8	x	x	x	x
CCc1ccc2[nH]c3nc(SCCN4CCOCC4)nnc3c2c1	28.8	0.4	1.6	-0.8	-4.0	21.3	x
Cc1ccc(-c2ocnc2C(=O)Nc2ccccc2NC(=O)c2ccccn2)cc1	30.8	-0.4	0.3	-3.9	7.0	-0.5	x
Cc1cc[n+](-c2[nH]c(=O)sc2/C=N/N=C(\[O-])c2ccncc2)cc1	2.0	0.1	12.6*	-5.7	-4.5	1.6	4.2
COC(=O)COc1ccc2oc(=O)cc(-c3cc4cccc(OC)c4o3)c2c1	-1.7	-0.2	7.4*	-4.6	-1.5	8.9	15.4*
Cc1nc(NC(=O)c2ccccc2)sc1C1(C)CC(c2ccc(OC(F)(F)F)cc2)=NO1 (centres undefined)	44.7	x	x	x	x	20.6	x
COc1ccc(/C=C/C(=O)NC(=S)Nc2ccc(S(=O)(=O)Nc3cc(C)on3)cc2)cc1	-1.4	-0.4	5.0*	-5.7	-7.8	9.0	5.7*
Cc1cccc(-c2oc3ccccc3c2C#CCCCCO)c1	16.7	-0.1	1.7	-0.9	-1.0	6.2	x
Nc1ccc(-c2nc3ccccc3s2)cn1	13.6	0.0	5.3*	-3.1	6.0	20.4	2.4
COc1ccc(OC)c(NC(=O)c2sc3nc(Cc4ccccc4)cc(C(F)(F)F)c3c2N)c1	3.2	-0.5	-1.0	-3.3	-0.7	0.1	x
CC1=C(C(=O)N(C(C)C)C(C)C)CC(CC(=O)NCc2cccs2)C(=O)N1Cc1ccc(C(C)(C)C)cc1 (centres undefined)	x	-1.1	0.8	-3.7	0.7	x	x
COc1cc([C@H]2c3[nH]c4ccccc4c3C[C@H]3C(=O)N4[C@@H](c5cc(OC)c(OC)c(OC)c5)c5[nH]c6ccccc6c5C[C@H]4C(=O)N23)cc(OC)c1OC	8.6	0.3	x	-0.9	6.4	4.6	x
O=C1Nc2ccc(Cl)cc2C(=O)C1(F)c1ccccc1 (centres undefined)	41.0	0.5	1.3	-1.4	12.3	20.3	x
C[C@H](O)[C@@H]1CN2CCc3ccc(-c4ccc5c(c4)OCO5)cc3[C@@H]2C[C@@H]1N(C)Cc1ccccc1	x	x	-0.7	x	x	x	x
COC(=O)COc1ccc2oc(=O)cc(-c3cc4ccccc4o3)c2c1	0.7	-0.3	14.9*	-3.3	1.1	14.6	24.2*
c1ccc(-c2nc3nc4ccccc4nc3n2CC2CCCO2)cc1 (centres undefined)	22.4	0.1	5.2*	-4.8	1.7	-4.7	5.2*
Cc1cc(-c2nc3ccccc3s2)ccc1N	x	-0.4	4.7*	-3.3	6.9	x	3.0
Nc1ccc(-c2nc3ncccc3o2)cc1	-8.1	-0.4	6.9*	-5.7	2.3	23.9	4.6*
